# Only some compounds are listed: those with a hit (about 2.3% of all), similar ones and a draw of the others.
# TRPC6 inh: blocks the mouse TRPC6 cation channel | Q61143 | HEK293-TRPC6, membrane potential dye, ACh-evoked depolarization; hits give low values | B-score at 10 µM | hit rate 1.1% among 310,000 | AID 2553;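 active = B-score under library mean minus 3 SD, initial fluorescence not abnormally high, positive integrated signal ratio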;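 also: B-score derived from integrated fluorescence ratio over the kinetic read; more negative B-score means stronger inhibition of depolarization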
# TRPC4 agonist: activators of mouse TRPC4 channel. HEK293 TRPC4beta/mu-opioid, Fluo4 calcium fluorescence; hits give high values. B-score at 10 µM. Q9QUQ5. hit rate 0.49% among 310,000;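 active = B-score above 5 SD of library B-scores, and initial fluorescence ratio not above library mean plus 5 SD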;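 also: positive B-score marks a calcium rise read as TRPC4 activation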
# Target sequence (Q9QUQ5 whole entry, looked up): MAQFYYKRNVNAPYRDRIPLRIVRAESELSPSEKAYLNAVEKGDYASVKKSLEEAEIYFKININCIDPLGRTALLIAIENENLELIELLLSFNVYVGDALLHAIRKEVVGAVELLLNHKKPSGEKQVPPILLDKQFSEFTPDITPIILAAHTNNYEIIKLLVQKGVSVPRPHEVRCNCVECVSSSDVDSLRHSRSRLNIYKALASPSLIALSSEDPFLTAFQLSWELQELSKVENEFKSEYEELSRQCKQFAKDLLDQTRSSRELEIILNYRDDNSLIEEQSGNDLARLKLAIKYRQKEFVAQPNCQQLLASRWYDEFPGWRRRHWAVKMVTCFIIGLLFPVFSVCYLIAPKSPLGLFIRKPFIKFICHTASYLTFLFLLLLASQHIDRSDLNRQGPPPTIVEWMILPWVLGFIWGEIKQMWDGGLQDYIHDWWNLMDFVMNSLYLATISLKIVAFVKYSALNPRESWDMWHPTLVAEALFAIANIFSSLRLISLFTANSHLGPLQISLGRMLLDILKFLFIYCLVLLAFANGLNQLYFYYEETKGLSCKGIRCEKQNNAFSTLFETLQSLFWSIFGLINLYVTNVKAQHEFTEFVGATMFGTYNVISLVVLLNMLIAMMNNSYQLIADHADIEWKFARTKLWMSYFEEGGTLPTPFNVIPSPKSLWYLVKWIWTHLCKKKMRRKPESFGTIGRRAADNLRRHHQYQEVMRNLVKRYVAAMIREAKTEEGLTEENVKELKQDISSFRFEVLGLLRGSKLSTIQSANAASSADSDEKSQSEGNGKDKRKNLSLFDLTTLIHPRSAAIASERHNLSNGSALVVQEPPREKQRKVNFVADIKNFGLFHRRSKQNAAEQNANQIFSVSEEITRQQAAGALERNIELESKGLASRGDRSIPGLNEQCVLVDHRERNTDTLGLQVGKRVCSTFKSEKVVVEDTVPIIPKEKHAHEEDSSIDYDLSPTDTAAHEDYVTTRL
#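 Test system: HEK293 cells stably co-expressing mouse TRPC4beta and mu-opioid receptor | Schedule: Fluo4 dye loading 45 min at room temperature, 110 s recording | Measured by: Kinetic Fluo4 calcium fluorescence, 5 s baseline at 1 Hz | Evaluation: B score of integrated ratio | Controls: Buffer (low) and maximal DAMGO (high)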
# TRPC6 activator: mouse TRPC6 channel activation; Q61143; HEK293-TRPC6 membrane potential dye fluorescence; hits give high values; B-score at 10 µM; hit rate 0.13% among 310,000;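 active = B-score of the integrated fluorescence ratio above library mean plus 3 SD, and starting fluorescence ratio within library mean plus 5 SD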;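 also: higher score means more depolarization so channel activation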
# TRPC4 block: blocks the mouse TRPC4 cation channel | Q9QUQ5 | HEK293 TRPC4beta/mu-opioid, DAMGO-evoked Fluo4 calcium flux; hits give low values | B-score at 10 µM | hit rate 0.39% among 300,000;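 active = B-score over 3 SD under the library average, no early fluorescence shift, positive overall ratio signal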
#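 Assay system: TRPC4beta/mu-opioid receptor HEK293 cell line; compound dosing: single concentration per test compound; detection: Fluo4 Ca2+ flux fluorescence; evaluation: per-well B score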
# TRPC4 potent: allosterically enhances the mouse TRPC4 cation channel. Q9QUQ5. HEK293 TRPC4beta/mu-opioid, DAMGO EC20, Fluo-4 Ca2+ flux; hits give high values. B-score at 10 µM. hit rate 0.42% among 310,000;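 active = B-score of calcium response area above 5 SD of library B-scores, with initial fluorescence ratio within 5 SD of library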;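 also: B-score of integrated fluorescence ratio over time as area under calcium response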
# TRPC4 spec 2: second selectivity test of TRPC6 inhibitors: effect on mouse TRPC4 | shares compounds with TRPC6 inh | HEK293 TRPC4/MOR, membrane potential dye fluorescence; channel activated by saturating DAMGO dose | inhibition, % at 10 µM | hit rate 42% among 920;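 active = compounds whose fluorescence signal differed from control wells by over 3 SD, either direction, in both duplicate plates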
# TRPC4 spec: selectivity of TRPC6 inhibitors: effect on mouse TRPC4 | activity change, negative = inhibition, % at 10 µM | HEK293 TRPC4/mu-opioid, membrane potential fluorescence | hit rate 61% among 920 | shares compounds with TRPC6 inh;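 active = rise or fall in signal beyond 3 SD of buffer-only wells in both replicate plates, either sign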;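 also: integrated kinetic ratio of fluorescence range over baseline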
# HEK293 MPD ctr 2-1: second counter-screen for TRPC6 inhibitors: parental HEK293 cells; shares compounds with TRPC6 inh; parental HEK293 membrane potential dye fluorescence; maximal acetylcholine challenge after compound addition; signal change vs control, % at 10 µM; hit rate 31% among 920;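 active = membrane potential signal moving either way by over 3 SD of the maximum-effect control, in both duplicate plates, meaning non-specific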
# HEK293 MPD ctr-1: parental HEK293 nonspecific activity of TRPC6 inhibitors. shares compounds with TRPC6 inh. parental HEK293 membrane potential dye fluorescence. membrane potential signal change, % at 10 µM. hit rate 60% among 920. AID 2780;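 active = membrane potential signal shifting up or down by more than 3 SD of buffer-only wells, on both duplicate plates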
# HEK293 MPD ctr-2: checks TRPC6 modulator effects in parental HEK293 cells | AID 488924 | membrane potential dye fluorescence | membrane potential signal change, % at 10 µM | hit rate 51% among 2,400 | shares compounds with TRPC6 inh;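 active = membrane potential signal moves up or down beyond 5 SD from buffer-only wells, on both duplicate plates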
# HEK293 MPD ctr 2-2: second check of TRPC6 modulator effects in parental HEK293 cells; shares compounds with TRPC6 inh; membrane potential dye fluorescence; after compound, maximal acetylcholine stimulation; inhibition, % at 10 µM; hit rate 14% among 2,400; AID 488926;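 active = membrane potential signal drops by more than 5 SD from the mean control signal, in both duplicate plates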;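 also: plate controls were acetylcholine ECmax control wells for no effect and buffer only wells for full effect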
# TRPC4/MOR mod: selectivity of TRPC6 modulators against mouse TRPC4; shares compounds with TRPC6 inh; HEK293 TRPC4/mu-opioid, membrane potential fluorescence; percent change from control (negative = decrease, positive = increase), % at 10 µM; hit rate 69% among 2,400; AID 488927;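 active = membrane potential signal moved up or down beyond 5 SD of buffer control wells, in both duplicate plates, actives on both sides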;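 also: plate controls were assay buffer wells for no effect and DAMGO maximal-effect wells for full effect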
# TRPC4 ctr inh 2: mouse TRPC4 off-target activity of TRPC6 modulators, second screen. AID 488928. HEK293 TRPC4/mu-opioid, membrane potential dye fluorescence; stimulated with maximal-effect DAMGO. hit rate 55% among 2,400. shares compounds with TRPC6 inh. inhibition, % at 10 µM;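 active = drop in membrane potential signal beyond 5 SD of the control wells in both duplicate plates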;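 also: TRPC4 counter screen for TRPC6 hits run under conditions tuned for TRPC6 not TRPC4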
# TRPC6 inh conf: mouse TRPC6 inhibitor confirmation; shares compounds with TRPC6 inh; HEK293-TRPC6, membrane potential dye, ACh-evoked depolarization; inhibition, % at 10 µM; AID 488960; hit rate 43% among 3,300;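 active = fluorescence ratio falls more than 5 SD below the full-stimulation control mean, in both duplicate runs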;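 also: integrated fluorescence ratio of peak minus minimum over baseline after agonist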
# TRPC6 act confirm: confirmation of mouse TRPC6 activators | activation, % at 10 µM | HEK293-TRPC6 membrane potential dye fluorescence, FDSS | hit rate 11% among 2,800 | AID 488961 | shares compounds with TRPC6 inh;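 active = ratio signal rise beyond 5 SD above unstimulated control wells' mean, seen in both duplicate runs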;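 also: plate controls were buffer EC0 wells for no effect and acetylcholine ECmax response for full effect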
# Numbers without * were called inactive; i = inactive; · = not tested or not shown.
SMILES,TRPC6 inh,TRPC4 agonist,TRPC6 activator,TRPC4 block,TRPC4 potent,HEK293 MPD ctr-2,HEK293 MPD ctr 2-2,TRPC4/MOR mod,TRPC4 ctr inh 2,TRPC6 inh conf,TRPC6 act confirm,others
Cc1ccc(S(=O)(=O)n2cnc(C)c2)cc1,-8.24*,i,i,i,i,·,·,·,·,i,i,TRPC4 spec 2=i;TRPC4 spec=i;HEK293 MPD ctr 2-1=i;HEK293 MPD ctr-1=i
O=C1CNC(=S)N1Cc1cccc(Cl)c1,-6.95*,i,i,i,i,·,·,·,·,i,i,TRPC4 spec 2=i;TRPC4 spec=-12.1%*;HEK293 MPD ctr 2-1=i;HEK293 MPD ctr-1=i
O=C(NCc1ccccc1)C(c1ccco1)N(C(=O)c1csnn1)c1ccccc1 (stereo unspecified),i,i,i,i,i,·,·,·,·,·,·,
COCCCNC(=O)CCC(=O)Nc1ccc2nc(N3CCOCC3)cc(C)c2c1,-6.8*,i,i,i,i,·,·,·,·,63.9%*,i,TRPC4 spec 2=i;TRPC4 spec=-27.6%*;HEK293 MPD ctr 2-1=i;HEK293 MPD ctr-1=-359.5%*
CCN1CCN(c2cc(C)c3cc(NC(=O)c4ccncc4)ccc3n2)CC1,-5.48*,i,i,i,i,-100.5%*,i,i,i,i,i,
CCOC(=O)c1c(NC(=O)COC(=O)CCOc2ccc(OCC)cc2)sc(C(=O)N(C)C)c1C,i,i,12.5*,i,61*,279.0%*,i,165.0%*,71.5%*,i,124.0%*,
CC1CCN(CCCNC(=O)c2cn(C)c3ccc(S(=O)(=O)N4CCCC4)cc3c2=O)CC1,i,i,i,i,i,·,·,·,·,·,·,
CCOC(=O)C1=NN(C(=O)c2ccc(C)cc2)C(O)(c2ccc(Cl)cc2)C1 (stereo unspecified),-8.01*,90*,17.6*,i,i,281.0%*,i,69.5%*,i,i,180.0%*,
Cc1nc2ccccc2c2oc(C(=O)N3CC(C)CC(C)C3)cc12 (stereo unspecified),i,i,i,i,i,·,·,·,·,·,·,
COC(=O)CCC(=O)OC1(C)C(=O)C=C2C=C(C3CC3)N(CCc3ccccn3)C=C2C1=O (stereo unspecified),i,i,i,i,i,·,·,·,·,·,·,
Cc1cc(Cl)ccc1OCC(=O)NCCC(=O)O,-6.63*,i,i,i,i,·,·,·,·,i,i,TRPC4 spec 2=i;TRPC4 spec=i;HEK293 MPD ctr 2-1=i;HEK293 MPD ctr-1=i
Cc1ccc(OCC(=O)OCC(=O)c2ccccc2)cc1C,i,i,i,i,i,·,·,·,·,·,·,
CC(=O)Nc1ccc(Nc2nc(C)nc3c2oc2ccccc23)cc1,i,i,i,i,i,·,·,·,·,·,·,
COc1ccc(NC(=O)Nc2ccc([N+](=O)[O-])cc2)cn1,i,i,i,i,i,·,·,·,·,·,·,
CCN(CC)CCn1c(NCc2nc3ccccc3n2Cc2ccccc2)nc2ccccc21,-7.1*,i,i,i,i,·,·,·,·,53.0%*,i,TRPC4 spec 2=36.5%*;TRPC4 spec=18.0%*;HEK293 MPD ctr 2-1=275.5%*;HEK293 MPD ctr-1=8.3%*
c1ccc(-c2cn(-c3ccccc3)c3ncnc(N4CCCCC4)c23)cc1,i,i,i,i,i,·,·,·,·,·,·,
COC(=O)C1=NN(C(=O)c2ccc(Cl)cc2)C(O)(c2ccccc2)C1 (stereo unspecified),i,59*,16.2*,i,i,321.0%*,i,73.0%*,i,·,190.0%*,
CN1CCN(CC(O)(c2ccc(Cl)cc2)c2ccc(Cl)cc2)CC1,-7.26*,i,i,i,i,·,·,·,·,i,i,TRPC4 spec 2=i;TRPC4 spec=4.3%*;HEK293 MPD ctr 2-1=i;HEK293 MPD ctr-1=1.8%*
CCCCNC(=O)CCn1nc(-c2ccccc2)c2ccccc2c1=O,-7.89*,i,i,i,i,·,·,·,·,i,·,TRPC4 spec 2=i;TRPC4 spec=7.5%*;HEK293 MPD ctr 2-1=i;HEK293 MPD ctr-1=5.7%*
CC(=O)[C@@]1(O)C(C)CC2C3C=C(C)C4=Cc5c(cnn5-c5ccccc5)C[C@]4(C)C3C(O)C[C@@]21C (stereo partly specified),-6.44*,i,i,i,i,i,i,i,i,i,·,
COc1cccc(/C=N/NC(=O)Cn2ccnc2C)c1,i,i,i,i,i,·,·,·,·,·,·,
CC1=CC2=NC(=O)CC(C)(C(=O)N(CC(=O)NC3CCCC3)Cc3ccccc3)N2C=C1 (stereo unspecified),i,i,i,i,i,·,·,·,·,·,·,
COc1ccc(NC(=O)CN(C)C(=O)c2cc(C)on2)cc1,-5.72*,i,i,i,i,i,i,i,i,i,i,
CCN(CC)c1ccc(CNc2nc3ccccc3n2CCN2CCCCC2)cc1,-5.91*,119*,i,i,i,i,i,31.5%*,97.0%*,51.5%*,i,
NCC(O)CN1CCN(Cc2ccccc2)CC1 (stereo unspecified),i,i,i,i,i,·,·,·,·,·,·,
CCOC(=O)C1(C)/C(=N/Nc2ccccc2OC)C(=O)C(=O)N1c1ccccc1 (stereo unspecified),-8.06*,i,i,i,i,-225.5%*,i,-40.0%*,68.5%*,44.5%*,i,
Cc1cc(N2CCN(C)CC2)ccc1NC(=O)c1ccc(-c2ccc(Cl)cc2)o1,-9.02*,50*,i,i,i,·,·,·,·,66.7%*,i,TRPC4 spec 2=16.0%*;TRPC4 spec=2.7%*;HEK293 MPD ctr 2-1=i;HEK293 MPD ctr-1=-334.0%*
CCCCNC(=O)C1CCCN(S(=O)(=O)c2c(C)noc2/C=C/c2cccs2)C1 (stereo unspecified),i,i,i,i,i,·,·,·,·,·,·,
CCOC(=O)N1CCN(c2ccc(S(=O)(=O)N(Cc3ccccc3)Cc3ccccc3)cn2)CC1,-5.32*,i,i,i,i,i,i,11.5%*,i,i,i,
CN1C(=O)NC(c2cccc(F)c2)C2=C1CC(C)(C)CC2=O (stereo unspecified),i,i,i,i,i,·,·,·,·,·,·,

# Source: PubChem BioAssay
